Inhibition data for 86 molecules are collected here from PubChem BioAssay AID624466 (The Scripps Research Institute Molecular Screening Center, 2012).

SMILES strings stand for the structures. The campaign covered roughly 360,000 compounds. About 5,400 (1.5%) were called active. This is one part of a sample in which actives are shown more often than they occur. A number with no mark means an inactive call.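 How the source made its calls: active means inhibition above a per-plate cutoff, the mean inhibition of test compounds on that plate plus 3 SD (cut at about 49% in these data); inactive means the rest.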

Sequence of Trace amine-associated receptor 1 (Homo sapiens) (Q96RJ0 whole entry, looked up): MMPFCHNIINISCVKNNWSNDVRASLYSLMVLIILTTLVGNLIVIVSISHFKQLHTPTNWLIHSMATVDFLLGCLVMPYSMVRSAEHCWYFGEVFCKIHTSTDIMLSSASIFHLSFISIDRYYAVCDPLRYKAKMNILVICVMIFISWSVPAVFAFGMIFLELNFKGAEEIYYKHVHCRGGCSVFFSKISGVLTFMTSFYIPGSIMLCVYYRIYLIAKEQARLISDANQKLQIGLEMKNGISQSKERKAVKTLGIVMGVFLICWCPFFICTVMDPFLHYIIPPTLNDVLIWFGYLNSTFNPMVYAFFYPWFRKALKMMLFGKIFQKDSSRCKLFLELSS

This test concerns the target Trace amine-associated receptor 1 (Homo sapiens) (UniProt Q96RJ0). In words: human TAAR1 antagonists, primary screen, Fluo-8 calcium fluorescence, CHO RD-HGA16 cells (AID 624466).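 Further: 0% = DMSO plus EC80 beta-PEA response and 100% = DMSO alone without agonist.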 The following applies: CHO RD-HGA16 TAAR1, Fluo-8 calcium fluorescence, antagonist; at 3 µM; stronger effect = higher value. The essentials: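 Assay system: CHO-derived RD-HGA16 cells stably expressing human TAAR1 plus Gα16. Timing: 140 s kinetic read after compound, 140 s after agonist. Technique: kinetic Fluo-8 calcium fluorescence measurement. Measure: % inhibition of agonist calcium response.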
One may read the inhibition as the drop in the measured response relative to a control, in per cent. Consider `Cc1cccc(C(=O)OCC(=O)Nc2sccc2C(N)=O)c1C`, for which the inhibition is -21.5%. On to `C=CCn1c(=O)c2ccccc2n2c(SCC(=O)N3CCCc4ccccc43)nnc12`, for which the inhibition was 5.64%.

Regarding `CC(C)(C)C(=O)c1c(N)[nH]c(C(=O)c2ccccc2)c1-c1ccc(F)cc1`, the inhibition is 2.74%. With `O=C(O)C1CCCN(S(=O)(=O)c2cccc3cccnc23)C1` (stereo unspecified) the figure was -9.13%; with `O=C1Nc2ccccc2C1=NN=Cc1ccco1`, -11.4%; with `O=C(Nc1ccccc1-c1nnn(CC(=O)N2CCN(c3ccccc3)CC2)n1)c1cccs1`, 62% (active). Consider `CCOC(=O)N1CCN(C(=O)C[C@@H]2C[C@@]3(C(=O)OC)CCCCC=C3N(CCC3=CCCCC3)C2=O)CC1`, for which the inhibition is 16.7%. Consider `CC(NC(=O)c1ccccc1SCC(=O)N1CCCC1)c1ccccc1` (stereo unspecified), for which the inhibition is -4.95%. Regarding `COC(=O)c1ccc(C2NC(=O)NC(C)=C2C(=O)N(C)C)cc1` (stereo unspecified), the inhibition was -4.25%. In the case of `COc1ccc(NC(=O)c2cn(-c3ccccc3)nc2SC)cc1`, the inhibition was -11.6%. The figure for `CCCCn1nnnc1C1(C)CCC(=O)N1Cc1ccc(OC)c(OC)c1` (stereo unspecified) is -1.16%; for `CCOC(=O)[C@]12CCCC=C1N(Cc1ccc3c(c1)OCO3)C(=O)[C@H](CC(=O)N1CCN(C(=O)c3ccco3)CC1)C2` it is -4.35%. Turning to `NC(=O)C1=C[C@@H](c2csc3ccccc23)C[C@@H](OCc2ccc(CO)cc2)O1`, the inhibition was 17.2%. In the case of `C(#CCN1CCOCC1)CCCN1CCOCC1`, the inhibition was -21.3%. As for `O=C(OCC(=O)N(CCc1ccccc1)Cc1ccccc1)c1ccccc1[N+](=O)[O-]`, the inhibition was 71.1% (active). Consider `COc1ccc(CC(N)c2csc(NC(=O)Cc3ccccc3)n2)cc1` (stereo unspecified), for which the inhibition was 15.7%. The figure for `C=CC[C@@H](Cc1ccc(F)cc1)C(=O)OC[C@H]1CCCN1C(=O)[C@H](CC=C)CC(=O)N(CCO)Cc1ccccc1` is 39.6%; for `Nc1ncnc2c1ncn2[C@@H]1O[C@H](C(=O)N[C@@H](CCc2ccccc2)C(=O)N2CCCN(Cc3cccs3)CC2)[C@@H](O)[C@H]1O` it is 3.27%; for `CCCC[C@@H]1CN=C(N)N1CCc1cc(C(F)(F)F)cc(C(F)(F)F)c1` it is 0.75%. For `O=C(Nn1c(-c2ccc(Cl)cc2)nc2ccccc2c1=O)c1cccnc1Cl`, the inhibition is 15.6%.

For the molecule `C=CCn1c(=O)c(C(=O)NCc2ccc3c(c2)OCO3)c(O)c2ccccc21`, the inhibition is -8.39%.

Consider `Cc1ccc(C(=O)Nc2ccc(C)c(S(=O)(=O)N(C)C)c2)s1`, for which the inhibition is 11.3%. Turning to `O=C(NC1CCCC1)C1c2ccccc2OCC(=O)N1Cc1ccccc1` (stereo unspecified), the inhibition was -5.5%. As for `O=C(O)c1ccc(NC(=O)c2cn(-c3ccccc3)nc2-c2ccc(Cl)cc2)cc1`, the inhibition was 73.7% (active). In the case of `N#Cc1cccc(C(=O)NCC2CCN(C(=O)C(=O)c3cc4ccccc4o3)CC2)c1`, the inhibition was -5.41%.

`COc1ccc(CCNc2nc(C)cc(C)n2)cc1OC`: the inhibition was -1.79%. As to `COc1ccc(CN(C)C(=O)c2cc(-c3ccc(C)cc3C)nc3ccccc23)c(OC)c1OC`, the inhibition is 72.6% (active). In the case of `CCCCn1nnnc1C(c1cc2ccccc2o1)N(C)Cc1ccc(Cl)c(Cl)c1` (stereo unspecified), the inhibition is -19.1%. With `Cn1c2ccccc2c(=O)c2c(=O)n(Cc3ccco3)c(COc3ccccc3)nc21` the figure was 62.5% (active); with `CCOc1ccc(CCN2C(=O)C(=O)N([C@@H](Cc3ccc(O)cc3)CN3CCC[C@H]3CN3C(=O)C(=O)NC[C@@H]3CC(C)C)C[C@@H]2Cc2ccccc2)cc1`, -8.01%; with `O=C(O)Cn1cnc2c(NCc3ccccc3)ncnc21`, -23.5%. With `Cc1ccc(S(=O)(=O)N2CC3C(=O)C[C@@H](c4ccccc4Cl)N(S(=O)(=O)c4ccc(C)cc4)C3CC2c2ccccc2)cc1` (stereo partly specified), the inhibition is 2.68%. With `O=C(C[C@H]1CC[C@H]2[C@@H](COC[C@H](O)CN2C(=O)c2ccccn2)O1)N1CCN(c2ccccc2)CC1` the figure was -9.63%; with `Cc1nc(SCC(=O)c2ccccc2)c([N+](=O)[O-])[nH]1`, 8.14%; with `Cc1ccc(S(=O)(=O)N(CC(=O)NCc2ccco2)c2ccccc2C)cc1`, 5.84%.

Consider `Cc1cc(NC(=O)COC(=O)c2ccc(F)c(S(=O)(=O)N3CCOCC3)c2)no1`, for which the inhibition was -19.8%. Take `Cc1cccc(N2CCN(Cc3nc(C4CC4)no3)CC2)n1`: the inhibition is -31.7%. As for `N#Cc1ccc(OCCCN2CCC(C(O)(c3ccccc3)c3ccccc3)CC2)c(F)c1`, the inhibition is 18.2%. With `Cc1ccc(N2CC(C(=O)N3CCC4(CC3)CC(=O)c3ccccc3O4)CC2=O)cc1C` (stereo unspecified) the figure was -12.3%; with `COC(=O)c1cc2c(c3c4ccccc4n(S(=O)(=O)c4cccc(C)c4)c13)C(=O)N(Cc1ccccc1)C2`, -30.3%; with `O=C(NCCCN1CCOCC1)c1cn(-c2ccccc2)nc1-c1ccc(F)cc1`, 3.41%.

For `Fc1ccc(/C=N/Nc2nc(-c3cccnc3)nc3ccccc23)cc1`, the inhibition was 55.8% (active). With `CC(=O)N(C)c1ccc(NC(=O)Nc2cccc3ccccc23)cc1` the figure was -1.56%; with `CC(C)CC(=O)NC(=S)NCc1ccccc1`, -16.9%; with `CC(C)(C)C(c1nc2ccccc2[nH]1)n1c(Cc2csc3ccccc23)nc2ccccc21` (stereo unspecified), 11.6%. Turning to `Cc1cccn2cc(-c3cccc(S(=O)(=O)N4CCCCC4)c3)nc12`, the inhibition is -29.1%. With `C#CCN([C@@H](C)C(=O)OCC)S(=O)(=O)c1ccc(Br)cc1F` the figure was 15%; with `CC(=N\NC(=O)c1cc(Br)ccc1O)/C(=N/O)C(=O)Nc1ccccc1`, -8.22%. `COCOCCn1cc(CN2CCS(=O)(=O)N(Cc3ccc(-c4ccc(OC)cc4)cc3)C(CC(C)C)C2=O)nn1` (stereo unspecified): the inhibition was 54.1% (active).

In the case of `O=C1NC[C@H](Cc2ccc(O)cc2)N(C[C@@H]2CCCN2C[C@H](Cc2ccccc2)N2C[C@H](Cc3ccccc3)N(CC3CCCCC3)C(=O)C2=O)C1=O`, the inhibition is -20.1%.

For `Cc1cc(Br)ccc1NC(=O)c1cnc(N2CCN(c3ccccn3)CC2)c2ccccc12`, the inhibition was 67.1% (active).

As to `O=C(CN1C(=O)c2cccnc2Oc2ccc(Cl)cc21)NCCc1ccccc1`, the inhibition is 12.2%. The figure for `CCC1(C)COC(c2ccc(OC)c(OC)c2)OC1` (stereo unspecified) is -18.6%; for `Cc1cccc(C)c1NC(=O)C(c1cccc2ccccc12)n1c(=O)c(-c2ccco2)nc2ccccc21` (stereo unspecified) it is -9.07%. Regarding `CC(=O)C1=CCC(c2ccccc2)N(S(=O)(=O)c2ccc(C)cc2)C1` (stereo unspecified), the inhibition is -17.1%. Take `CCOC(=O)[C@]12CCC=C1N(Cc1ccccc1)C(=O)[C@H](CC(=O)N1CCCC1)C2`: the inhibition is -13.9%.

As for `Cc1ccc(CC2CC(=O)N(c3cc(C)ccc3C)C2=O)cc1` (stereo unspecified), the inhibition was -18.2%. On to `Cc1cccc(C(=O)Nc2ccc3c(c2)C(=O)N(CC(C)C)C3=O)c1`, for which the inhibition was 16.9%. As for `CNC(=O)c1ccsc1NC(=O)c1ccc(S(=O)(=O)N2CCc3ccccc32)cc1`, the inhibition is 62.9% (active). For the molecule `Cc1cc(Cl)ccc1OCCCC(=O)Nc1cccc(-n2cnnn2)c1`, the inhibition is 53% (active). With `CCCCCCN1CCN(C2CN(Cc3cn(Cc4ccc(F)cc4)nn3)S(=O)(=O)C2)CC1` (stereo unspecified), the inhibition is -26.8%. `COC(=O)c1ccc(Oc2nc(Nc3ccc(F)cc3)nc(N3CCCC3)n2)cc1`: the inhibition was -16.1%. The figure for `O=C(CN1CCCSc2ccccc21)N1CCN(S(=O)(=O)c2ccccc2)CC1` is 18.8%; for `Nc1nc2c(Br)ccc(Br)c2cc1C(=O)NCCc1ccccc1` it is -14%. With `COC(=O)C1=C(C)N(Cc2cccc(C(F)(F)F)c2)C(=NCc2ccccc2)NC1c1ccc(Cl)cc1` (stereo unspecified) the figure was 46%; with `N/C(=N\c1nc2ccccc2o1)NC(=O)C(Cc1ccccc1)N1C(=O)c2ccccc2C1=O` (stereo unspecified), 49% (active). Regarding `CCCCCCCCN1C(=O)[C@H](CC(=O)NCC23CC4CC(CC(C4)C2)C3)C[C@@]2(C(=O)OC)CCCCC=C12`, the inhibition is -15.3%. Turning to `CCCCn1c(SCC(=O)N2CCCC2=O)nc2cc(S(N)(=O)=O)ccc21`, the inhibition was -16.1%. As to `Cn1c(SCC(=O)N2CCCc3ccccc32)nc2ccccc2c1=O`, the inhibition was 59.3% (active).

As to `CC(C)CCNc1nc(N2CCCC2)c2c(c1C#N)CCN(C)C2`, the inhibition is -24.7%.

As for `Cc1ccc(-c2cc(C(=O)NN)n[nH]2)o1`, the inhibition was 2.39%. Consider `CCNS(=O)(=O)c1ccc(CCC(=O)N2CCN(c3cc(Cl)ccc3C)CC2)cc1`, for which the inhibition is 65.9% (active). `N#C/C(=C\c1ccc(N2CCOCC2)o1)C(=O)N1CCOCC1`: the inhibition is -12.1%. The figure for `c1ccc(Nc2nc(N3CCOCC3)c3ccccc3n2)cc1` is 74.1% (active). In the case of `COc1ccc(-c2cc(C(F)(F)F)nc(SCCC(=O)NCc3ccco3)n2)cc1`, the inhibition is -2.48%. On to `O=C(CSc1nc2[nH]c(=O)[nH]c(=O)c2s1)Nc1cccc(F)c1`, for which the inhibition is -17.1%. The figure for `COC(=O)[C@]12C[C@H](CC(=O)NCc3ccc(C)o3)C(=O)N(CCC3=CCCCC3)C1=C[C@H](C(C)(C)C)O[C@@H]2C` is -24.7%; for `Cc1ccc2nc(SCC(=O)Nc3cccc4ccccc34)nc(=O)n2c1` it is -20.9%; for `Cc1cccc(OCC(O)Cn2c(=N)n(CCN3CCOCC3)c3ccccc32)c1` (stereo unspecified) it is -7.65%.

`CCCCn1nnnc1C(c1ccccc1)N1CCN(c2ccccc2OC)CC1` (stereo unspecified): the inhibition is 12.1%. With `CCOc1ccc(NC(=O)Nc2ccc(N(C)C(C)=O)cc2)cc1` the figure was 51.5% (active); with `CCCNC(=O)c1cc2c(c(-c3cccc(-c4ccc(C#N)cc4)c3)n1)[C@@H](CCO)N(C(=O)CC)C2`, -3.02%; with `CCCCOCC1CN(CCCC)S(=O)(=O)c2c(Oc3ccc(F)cc3)cccc2O1` (stereo unspecified), 30.2%.

As to `CC(C)(C)C1CCC(=O)N2CCC[C@]2(c2ccccc2)C1` (stereo partly specified), the inhibition was -2.31%.

In the case of `COc1ccc(C(=O)NCC[N+](C)(C)C)cc1`, the inhibition was -19.6%.

Regarding `O=C(NCCCc1ccccc1)C1CCC(=O)N(CCc2ccc(Cl)cc2)C1` (stereo unspecified), the inhibition is 2.14%.
